From ChEMBL document CHEMBL5247671, “Design and Synthesis of Pyrazole-Based Macrocyclic Kinase Inhibitors Targeting BMPR2” (ACS Med Chem Lett, 2023) come the findings set out here.

Each structure is given as a SMILES string. pIC50, pKd: −log10 of the molar value. A value given as a limit tells only on which side of the number the result lay.

A word on the ΔTm: it is the shift of the melting midpoint relative to a reference. What is called pIC50 is the IC50 on a negative log10 scale, so that one unit is a factor of ten. What is called pKd is the Kd on a negative log10 scale, so that one unit is a factor of ten.

Experiment [1] addresses T1, Glycogen synthase kinase-3 beta (Homo sapiens, UniProt P49841). Put plainly: Binding affinity to recombinant GSK3B (unknown origin) assessed as change in melting temperature at 10 uM by DSF assay. Put shortly: (§1)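 Differential scanning fluorimetry on an in-house panel of 90 recombinant kinases. Stabilization is read as the shift in melting temperature (ΔTm) relative to ligand-free protein. Staurosporine served as the positive control, and binding was also compared against its ΔTm.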
Target sequence in this assay (P49841 whole entry, looked up): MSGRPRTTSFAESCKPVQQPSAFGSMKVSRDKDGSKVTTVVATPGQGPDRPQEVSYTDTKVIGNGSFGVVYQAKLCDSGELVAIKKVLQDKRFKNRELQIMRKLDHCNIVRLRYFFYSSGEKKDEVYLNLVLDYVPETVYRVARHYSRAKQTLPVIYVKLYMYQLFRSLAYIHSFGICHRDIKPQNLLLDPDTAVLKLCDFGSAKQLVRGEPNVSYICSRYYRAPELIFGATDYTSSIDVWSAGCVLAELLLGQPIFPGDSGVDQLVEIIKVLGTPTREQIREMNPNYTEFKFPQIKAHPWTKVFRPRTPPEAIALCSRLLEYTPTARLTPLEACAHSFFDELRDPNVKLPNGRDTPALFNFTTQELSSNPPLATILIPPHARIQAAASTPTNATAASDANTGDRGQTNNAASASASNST
(In general: In DSF a fluorescence change marks the thermal transition of the protein.)

Experiment [2] has as its target Glycogen synthase kinase-3 alpha (Homo sapiens, UniProt P49840). The experiment is described as follows: Inhibition of N-terminal NanoLuc-fused full length GSK3A (unknown origin) transfected in HEK293T cells incubated for 2 hrs in presence of tracer K8 by NanoBRET assay. The format is cell-based. Put shortly:
(§2)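 Cellular target engagement by NanoBRET in intact cells expressing NanoLuc-fused GSK3A or GSK3B, with EC50 values derived from tracer displacement.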

For experiment [3], the target named is T1, Glycogen synthase kinase-3 beta. The experiment is described as follows: Inhibition of N-terminal NanoLuc-fused full length intact GSK3B (unknown origin) transfected in HEK293T cells incubated for 2 hrs in presence of tracer K8 by NanoBRET assay. It counts as cell-based. The gist of the method:
as §2
Target sequence in this assay (P49841 whole entry): as the sequence (P49841 whole entry, looked up) above
Background: Bioluminescence resonance energy transfer reports proximity on the nanometre scale.

Experiment [4] shares this target. The experiment is described as follows: Inhibition of N-terminal NanoLuc-fused full length lysed GSK3B (unknown origin) transfected in HEK293T cells incubated for 2 hrs in presence of tracer K8 by NanoBRET assay. It counts as cell-based. The gist of the method: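 GSK3B NanoBRET run in the lysed mode, with cells permeabilized by digitonin to bypass compound cell penetration. EC50 values were derived from tracer displacement.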
Target sequence in this assay (P49841 whole entry): as the sequence (P49841 whole entry, looked up) above

The target in experiment [5] is T2, Bone morphogenetic protein receptor type-2 (Homo sapiens, UniProt Q13873).
T2 sequence (Q13873 whole entry): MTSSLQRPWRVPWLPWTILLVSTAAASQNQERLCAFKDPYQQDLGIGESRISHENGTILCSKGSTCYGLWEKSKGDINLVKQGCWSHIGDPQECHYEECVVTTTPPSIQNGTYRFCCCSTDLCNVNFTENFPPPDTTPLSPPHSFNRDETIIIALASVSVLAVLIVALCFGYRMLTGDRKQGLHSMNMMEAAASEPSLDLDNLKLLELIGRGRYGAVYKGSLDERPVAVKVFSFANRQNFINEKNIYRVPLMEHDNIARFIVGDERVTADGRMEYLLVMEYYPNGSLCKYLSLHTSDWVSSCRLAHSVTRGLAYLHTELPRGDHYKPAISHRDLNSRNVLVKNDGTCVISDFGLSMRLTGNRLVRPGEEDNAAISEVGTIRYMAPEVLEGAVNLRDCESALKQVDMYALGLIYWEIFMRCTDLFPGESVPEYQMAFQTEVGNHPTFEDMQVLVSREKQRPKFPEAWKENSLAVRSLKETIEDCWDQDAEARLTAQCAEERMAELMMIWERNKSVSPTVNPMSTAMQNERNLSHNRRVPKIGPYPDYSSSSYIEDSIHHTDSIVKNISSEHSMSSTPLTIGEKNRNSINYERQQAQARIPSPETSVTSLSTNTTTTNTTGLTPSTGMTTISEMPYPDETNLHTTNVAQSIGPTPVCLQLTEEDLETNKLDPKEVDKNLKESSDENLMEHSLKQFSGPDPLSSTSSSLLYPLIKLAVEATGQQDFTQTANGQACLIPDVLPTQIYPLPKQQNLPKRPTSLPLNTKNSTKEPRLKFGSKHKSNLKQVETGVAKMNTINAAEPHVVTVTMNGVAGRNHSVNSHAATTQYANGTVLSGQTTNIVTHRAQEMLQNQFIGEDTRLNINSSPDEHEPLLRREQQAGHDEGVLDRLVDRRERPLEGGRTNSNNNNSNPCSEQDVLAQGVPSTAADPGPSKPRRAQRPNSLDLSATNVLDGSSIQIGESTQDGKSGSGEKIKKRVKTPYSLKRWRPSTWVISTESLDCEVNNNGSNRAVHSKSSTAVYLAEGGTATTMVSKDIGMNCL
The experiment is described as follows: Inhibition of BMPR2 (174 to end residues) (unknown origin) using MBP as substrate incubated for 60 mins in presence of ATP by ADP Glo assay. The gist of the method: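 Enzymatic inhibition of the BMPR2 kinase was read out by ADP-Glo detection of ADP formed, and IC50 values were derived from concentration–response data.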
On the technique in general: ADP-Glo first removes unused ATP, then detects ADP through luciferase.

Experiment [6] concerns the target T3, Bone morphogenetic protein receptor type-2 (Homo sapiens) (UniProt Q13873).
T3 sequence (whole entry): T2 sequence (Q13873 whole entry)
Put plainly: Binding affinity to recombinant BMPR2 (unknown origin) assessed as change in melting temperature at 10 uM by DSF assay. The gist of the method: as §1

Experiment [7] deals with BMP2-inducible protein kinase (Homo sapiens). The experiment is described as follows: Binding affinity to recombinant BMP2K (unknown origin) assessed as change in melting temperature at 10 uM by DSF assay.
In experiment [8] the target is T4, Serine/threonine-protein kinase 3 (Homo sapiens) (UniProt Q13188).
T4 sequence (whole entry): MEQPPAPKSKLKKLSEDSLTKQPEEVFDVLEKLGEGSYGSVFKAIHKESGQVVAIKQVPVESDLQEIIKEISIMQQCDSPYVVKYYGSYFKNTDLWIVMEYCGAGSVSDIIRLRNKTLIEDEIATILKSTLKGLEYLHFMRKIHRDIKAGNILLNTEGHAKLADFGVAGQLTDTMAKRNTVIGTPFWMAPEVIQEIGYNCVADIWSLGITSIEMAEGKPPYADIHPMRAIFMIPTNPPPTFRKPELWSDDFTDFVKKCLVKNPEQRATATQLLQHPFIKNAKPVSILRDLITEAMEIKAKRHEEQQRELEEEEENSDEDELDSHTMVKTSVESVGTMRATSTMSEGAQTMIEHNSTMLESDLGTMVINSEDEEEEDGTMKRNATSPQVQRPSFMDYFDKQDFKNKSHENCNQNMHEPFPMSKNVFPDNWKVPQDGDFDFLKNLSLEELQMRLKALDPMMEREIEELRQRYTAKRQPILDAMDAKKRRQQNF
Put plainly: Binding affinity to recombinant STK3 (unknown origin) assessed as change in melting temperature at 10 uM by DSF assay. Put shortly: as §1

For experiment [9], the target named is T3, Bone morphogenetic protein receptor type-2 (Homo sapiens). Put plainly: Binding affinity to BMPR2 (unknown origin) assessed as change in enthalpy by ITC assay. The gist of the method: (§3)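 Binding measured by isothermal titration calorimetry against the recombinant BMPR2 kinase domain. Thermodynamic binding parameters, including the dissociation constant, were derived from the titration data.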

Experiment [10] has as its target T2, Bone morphogenetic protein receptor type-2. Put plainly: Inhibition of BMPR2 (unknown origin) assessed as dissociation constant by ITC assay. The gist of the method:
as §3

Experiment [11] concerns the target T3, Bone morphogenetic protein receptor type-2 (Homo sapiens). The experiment is described as follows: Binding affinity to BMPR2 (unknown origin) assessed as change in entropy by ITC assay. The gist of the method: as §3
The target in another experiment is T5, TGF-beta receptor type-1 (Homo sapiens, UniProt P36897).
T5 sequence (P36897 whole entry): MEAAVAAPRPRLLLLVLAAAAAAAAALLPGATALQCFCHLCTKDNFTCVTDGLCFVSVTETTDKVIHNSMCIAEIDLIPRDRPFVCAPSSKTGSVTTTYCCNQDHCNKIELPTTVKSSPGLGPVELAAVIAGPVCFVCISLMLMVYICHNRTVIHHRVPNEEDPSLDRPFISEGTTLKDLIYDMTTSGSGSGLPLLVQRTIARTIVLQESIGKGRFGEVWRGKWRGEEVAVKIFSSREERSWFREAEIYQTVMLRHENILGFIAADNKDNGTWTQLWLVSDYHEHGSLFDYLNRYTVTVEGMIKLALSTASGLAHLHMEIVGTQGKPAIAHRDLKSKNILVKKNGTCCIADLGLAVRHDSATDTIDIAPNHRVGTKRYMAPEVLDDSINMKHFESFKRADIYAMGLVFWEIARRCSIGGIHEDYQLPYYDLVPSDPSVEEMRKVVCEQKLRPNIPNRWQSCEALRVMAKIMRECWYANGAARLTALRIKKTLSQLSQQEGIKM
Put plainly: Inhibition of ALK5 (unknown origin) assessed as dissociation constant.

Glycogen synthase kinase-3 alpha, sequence (P49840 whole entry, the tested form may be a part): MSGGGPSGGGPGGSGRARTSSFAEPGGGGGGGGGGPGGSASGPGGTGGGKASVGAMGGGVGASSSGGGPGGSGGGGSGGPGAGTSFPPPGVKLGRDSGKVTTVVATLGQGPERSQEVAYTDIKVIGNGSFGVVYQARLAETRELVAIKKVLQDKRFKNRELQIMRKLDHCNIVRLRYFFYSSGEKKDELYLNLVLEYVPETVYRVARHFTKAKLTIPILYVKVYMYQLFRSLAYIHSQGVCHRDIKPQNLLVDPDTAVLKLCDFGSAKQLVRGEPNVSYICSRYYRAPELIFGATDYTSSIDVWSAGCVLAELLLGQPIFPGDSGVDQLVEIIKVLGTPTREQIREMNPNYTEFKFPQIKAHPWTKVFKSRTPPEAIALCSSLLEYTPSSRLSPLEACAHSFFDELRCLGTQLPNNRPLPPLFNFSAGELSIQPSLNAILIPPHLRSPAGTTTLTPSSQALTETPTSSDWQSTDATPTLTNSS

Turning to `O=C1NCCCCCNc2nccc(n2)Nc2cc1[nH]n2`, the ΔTm worked out at 4.9 °C in experiment [1] and 4.6 °C in [6]. Besides, the negative-log IC50 (pIC50) in experiment [2] was less than 4.35; in [3], less than 4.35; in [4], 5.46; in [5], 6.20.
As to `O=C1NCCCCCCNc2nccc(n2)Nc2cc1[nH]n2`, the thermal shift (ΔTm) in experiment [1], in [7] and in experiment [8] was more than 5 °C each time.
In the case of `N#CCc1ccc(Nc2nccc(Nc3cc(C4CC4)[nH]n3)n2)cc1`, the deltaH in [9] was -9.61 kcal/mol. Besides, the ΔTm in experiment [1] was 14 °C; in experiment [6], 9.2 °C. In addition, the pIC50 was 8.40 in experiment [2], 8.42 in [3], 8.92 in experiment [4] and 7.44 in experiment [5]. In addition, the pKd in [10] was 6.73; on TGF-beta receptor type-1, 6.49. The deltaS in experiment [11] is -1.97 cal/mol.K.
On to `O=C1NCCc2cccc(c2)Nc2nccc(n2)Nc2cc1[nH]n2`, for which the thermal shift (ΔTm) in experiment [1] came to 7.2 °C; in experiment [6] it was 5 °C. The negative-log IC50 (pIC50) in experiment [5] was 6.34.
